Compound activity (PubChem)
A selection: hits, their analogues and other compounds. The true share with any hit is near 10%.
WT yeast gro inh: growth inhibition of WT yeast, mitochondrial fusion screen; mitochondrial fusion phenotypic screen, WT strain; inhibition, % at 10 µM; hit rate 2.1% among 190,000; in the data active means inhibition above about 58%; tested in S. cerevisiae
PMI act: activators of human phosphomannose isomerase; purified human PMI, coupled resazurin fluorescence, 20 min; stronger effect = higher value; 1 = vehicle control, 0 substrate-free wells; activation factor at 20 µM; hit rate 0.005% among 190,000; P34949;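 active means activation factor of 2 or more at 20 µM, relative to plate controls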
Target sequence (P34949 whole entry, looked up): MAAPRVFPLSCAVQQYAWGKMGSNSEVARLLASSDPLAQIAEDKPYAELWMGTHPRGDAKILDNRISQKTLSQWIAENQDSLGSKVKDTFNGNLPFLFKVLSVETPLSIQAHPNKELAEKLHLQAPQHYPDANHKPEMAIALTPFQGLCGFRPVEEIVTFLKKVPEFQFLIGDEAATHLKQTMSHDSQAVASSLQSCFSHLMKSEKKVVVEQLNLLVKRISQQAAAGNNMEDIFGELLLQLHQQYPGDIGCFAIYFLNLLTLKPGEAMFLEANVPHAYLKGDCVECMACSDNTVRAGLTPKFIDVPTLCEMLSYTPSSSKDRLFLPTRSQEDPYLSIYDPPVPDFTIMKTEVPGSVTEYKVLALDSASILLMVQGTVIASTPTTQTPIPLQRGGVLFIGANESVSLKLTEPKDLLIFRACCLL
PMI act satM6P: PMI (human) activation, high substrate; activation factor at 20 µM; P34949; coupled PMI enzyme assay, resazurin fluorescence, 20 min; stronger effect = higher value; 1 = untreated enzyme, 0 = substrate-free blank; hit rate 0.34% among 190,000;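 active means activation factor of 2 or more at 20 µM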
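Test system: human phosphomannose isomerase with PGI, G6PDH, diaphorase coupling enzymes; Amount: PMI at 15 ng/mL final; Reagent: Mannose-6-phosphate 1.0 mM (near-saturating) plus 0.22 mM NADP+; Timing: 20 min, room temperature; Technique: resorufin fluorescence at Ex 544/Em 590 nm; Dosing: 20 µM single dose.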
L major viab: Leishmania major promastigote growth inhibition | Leishmania major promastigotes, resazurin fluorescence viability | inhibition, % at 10 µM | hit rate 9% among 200,000 | AID 1063; in the data active means inhibition above about 50%;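 further: promastigotes grown with compound for 44 hours at 28 °C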
Diaphorase act: activates diaphorase or chemically reduces, flagging diaphorase assay artifacts; hit rate 0.005% among 190,000; Diaphorase/resazurin coupled assay, resorufin fluorescence, 16 min; stronger effect = higher value; 1 = vehicle wells, 0 = NADH-free wells; activation factor at 20 µM; AID 1229;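 active means diaphorase activity raised at least twofold by the compound at 20 µM; inactive means activation factor below 2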
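Assay system: Purified diaphorase enzyme from Clostridium kluyveri | Amount: Enzyme 0.07 U/mL final | Dosing: Compound 20 µM once, DMSO 1% | Timing: 16 min reaction at room temperature | Detection: Fluorescence, excitation 544 nm and emission 590 nm | Evaluation: Higher resorufin formation from activation or reduction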
Of the large screens only hits and unclear results are named; the others gave an inactive call.

Cc1cc(C(=O)NNC(=S)NCc2ccco2)nn1C	none
O=C(NCc1ccccc1)/C(=C/c1ccco1)NC(=O)c1ccco1	none
CCC(C(=O)Nc1ccc(OC)c(Cl)c1)c1ccccc1 (centres undefined)	WT yeast gro inh 59.0, L major viab 52.7
Oc1c(C(Nc2nc3ccccc3s2)c2ccco2)ccc2cccnc12 (centres undefined)	L major viab 100.1
COc1ccc(/C=C(/NC(=O)c2ccc([N+](=O)[O-])cc2)C(=O)NCCCN(C)C)cc1	none
Cc1ccc(C(=O)NNC(=S)Nc2cccc3ccccc23)s1	none
COC(=O)c1ccc(/C=N/Nc2nc3ccccc3[nH]2)cc1	none
O=C(c1ccc(Cl)cc1)N1C2C=CC(C2)C1(C(F)(F)F)C(F)(F)F (centres undefined)	L major viab 64.0
Cc1ccc(N(CC(=O)NC(C)(C)C)C(=O)CNC(=O)c2cccs2)c(C)c1	none
O=C(Nc1ccc(N2CCN(C(=O)c3ccc(Cl)cc3)CC2)cc1)c1ccc([N+](=O)[O-])o1	L major viab 100.0
CCC(CC)NC(=O)c1oc2ccccc2c1COc1ccccc1	none
O=C(COC(=O)Cc1ccc(-c2ccccc2)cc1)NCc1ccccc1	none
C=C(C)C1(O)OC(=O)C=C1OC (centres undefined)	none
CCN(CC(=O)Nc1ccccc1OC)CC(=O)Nc1c(Cl)ccc(C)c1Cl	none
S=c1[nH]nc(-c2ccc3ccccc3n2)n1-c1cc(Cl)cc(Cl)c1	WT yeast gro inh 59.6
Fc1ccc2c(c1)C(c1ccncc1)=NNC(c1ccccc1)=N2	none
CC(=O)Nc1ccc(-c2nnc(SCc3c(C)cc(C)cc3C)n2C)cc1	L major viab 76.1
Cc1cc(C(=O)Nc2c(F)c(F)c(F)c(F)c2F)n(-c2ccccc2)n1	none
CN(C)CCC=C1c2ccccc2CCc2ccccc21	L major viab 87.9
O=[N+]([O-])c1nn(-c2ccc3c(c2)OCCO3)n(O)c1=NC1CCCC1	none
C[C@@H]1CN(C2CCN(Cc3nc(C(c4ccccc4)c4ccccc4)no3)CC2)C[C@H](C)O1	L major viab 85.1 (no result: PMI act, PMI act satM6P, Diaphorase act)
COc1ccc2nc(Nc3nc(CSc4nnnn4-c4ccccc4)cc(=O)[nH]3)nc(C)c2c1	none
CC(NC(=O)/C(=C/c1ccc(OC(F)F)cc1)c1ccccc1)c1ccccc1 (centres undefined)	WT yeast gro inh 65, L major viab 78
C/C=C/c1ccc(OCCOc2ccc(C=O)cc2)c(OC)c1	L major viab 81.7
O=C(NCc1ccco1)c1cc(-c2ccccc2)on1	WT yeast gro inh 59.7
CCCn1c(CNc2ccccc2O)nc2ccccc21	L major viab 82
c1ccc(-c2nc(NCCCn3ccnc3)c3oc4ccccc4c3n2)cc1	L major viab 100
CCOC(=O)c1c(-c2ccccc2)c(C(C)=O)c(=O)n(C)c1C	none
CCOC(=O)c1ccc(S(=O)(=O)Nc2cc(C(=O)O)ccc2Cl)cc1	none
Cc1ccc([N+](=O)[O-])cc1NC(=O)CN(C1CCCCC1)S(=O)(=O)c1ccc(Cl)cc1	L major viab 73
O=c1c2cn[nH]c2nc(SCc2c(F)cccc2F)n1-c1ccc(Cl)cc1	WT yeast gro inh 73
O=C(C1CCCN(S(=O)(=O)c2cccs2)C1)N1CCN(C2CCCCC2)CC1 (centres undefined)	L major viab 83.0
Cc1cc2nc3c(c(C(F)(F)F)n2n1)CCCC3	none
CCCCN(CCCC)c1ncnc2nc[nH]c12	WT yeast gro inh 78
CN1/C(=C\C(=O)C(F)F)C(C)(C)c2ccccc21	none
COC(=O)c1ccc(NC(=O)c2ccccc2-c2ccccc2C(=O)O)cc1	none
CCCOC(=O)c1cc(-c2ccc(C=O)o2)ccc1Cl	L major viab 64
COc1ccc(S(=O)(=O)N(CC(=O)N2CCN(c3ccccc3OC)CC2)c2ccccc2)cc1	L major viab 91
Cc1ccc(NS(=O)(=O)c2ccc(NC(=O)CN(c3cc([N+](=O)[O-])ccc3C)S(C)(=O)=O)cc2)c(C)c1	none
CCc1ccc(C(C(=O)NC2CCCC2)N(C(=O)/C=C/C(=O)Nc2cc(C)on2)c2ccccc2C)cc1 (centres undefined)	L major viab 99.4
COc1ccc(NC(=O)CSc2ccc3c(c2)OCCO3)cc1OC	WT yeast gro inh 86.3
O=C(Nc1nc(-c2nc3ccccc3s2)cs1)c1ccco1	none
Cc1ccc(NC(=O)CN(C)C(=O)COc2cccc3cccnc23)cc1	none
CSCCC(NS(=O)(=O)c1ccc(Cl)cc1)C(=O)OCC(=O)N(C(C)C)C(C)C (centres undefined)	none
CC(=O)N1[C@H](Cc2ccccc2)C=C[C@]1(C)C(=O)NCc1ccccn1	none
COc1ccc(S(=O)(=O)N2c3ccccc3OCC2C(C)(C)C)cc1 (centres undefined)	WT yeast gro inh 77
O=C(CSc1ncccc1-c1nc2ccccc2[nH]1)Nc1ccc2c(c1)OCCO2	L major viab 72.8
CCOC(=O)C(=CNc1cc(C)nn1-c1ccc(Cl)cc1)C(=O)OCC	none
CN(C)c1ccc(-c2nc3ccccn3c2/N=C/c2ccc(Br)cc2)cc1	L major viab 98.8
CC(C)(C)C(=O)NC(=S)Nc1ccccc1C(=O)Nc1ccccc1	none
COc1cccc(OCCN2CCN(c3ncnc4c3cnn4-c3ccccc3)CC2)c1	WT yeast gro inh 58.5
Cc1ccc(Cl)c(OCCCCN(C)Cc2ccccc2)c1	L major viab 91
Cc1c(NC(=O)C(C)OC(=O)[C@@H](NC(=O)c2ccccc2)C(C)C)c(=O)n(-c2ccccc2)n1C (some centres undefined)	none
CC/C(=N\N=C1\SC(C)C(=O)N1Cc1ccco1)c1ccccc1 (centres undefined)	none
Cc1nn(C)cc1CN1CCC(CO)(CCOc2ccccc2)CC1	L major viab 74.5
O=C(O)c1cccnc1Br	none
COC(=O)c1cnn(-c2nc3c(C)cccc3s2)c1C	none
COc1cc(S(=O)(=O)NC2CCCCC2)c(C)cc1C	none
CC1CCC(C(C)C)C2=C1C(C#N)(C#N)C(C#N)(C#N)C(c1ccccc1)N2 (centres undefined)	L major viab 100
CCOc1ccccc1-n1c(N)c(C(N)=O)sc1=S	none
Cc1ccc(S(=O)(=O)Nc2ccc(C(N)=O)cc2)cc1[N+](=O)[O-]	none
CCOc1cc(/C=N/Nc2cccc(C(=O)O)c2)ccc1OC(=O)c1ccccc1	PMI act satM6P 2.3
CCOC(=O)c1c(C)oc2c1c(C(c1cccnc1)N1CCOCC1)c(O)c1ccccc12 (centres undefined)	WT yeast gro inh 62.0, L major viab 96.8
CC(=O)N1C(C)(C)CC(=NOS(=O)(=O)c2ccccc2)CC1(C)C	none
COc1ccc(/C=C/c2nc3cc(-c4ccccc4)ccc3o2)cc1O	WT yeast gro inh 67.2, L major viab 87.2
